How the values were obtained:
OVCAR-8 = experiment: Anticancer activity against human OVCAR-8 cells assessed as cell doubling measured for 72 hrs by DAPI staining based analysis; format: functional
SNU-475 = experiment: Anticancer activity against human SNU-475 cells assessed as cell doubling measured for 72 hrs by DAPI staining based analysis; format: functional
HMCB cell line = experiment: Anticancer activity against human HMCB cells assessed as cell doubling measured for 72 hrs by DAPI staining based analysis; format: functional
[1] = Anticancer activity against human UM-SCC-12 cells assessed as cell doubling measured for 72 hrs by DAPI staining based analysis; format: functional
OV-90 = experiment: Anticancer activity against human OV-90 cells assessed as cell growth inhibition measured after 72 hrs by DAPI staining based analysis; format: functional
Malme-3M [2] = experiment: Anticancer activity against human Malme-3M cells assessed as cell growth inhibition measured after 72 hrs by DAPI staining based analysis; format: functional
NCI-H358 = experiment: Anticancer activity against human NCI-H358 cells assessed as cell doubling measured for 72 hrs by DAPI staining based analysis; format: functional
[3] = Anticancer activity against human C32TG cells assessed as cell growth inhibition measured after 72 hrs by DAPI staining based analysis; format: functional
Outline: (§1)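 Cells were seeded, and DNA content at 24 h after seeding (T0) was read by imaging of fixed, DAPI-stained cells. Cells were then exposed to a range of drug concentrations for a further 72 h (T72) and DNA content was read again. T72 values were normalized to T0, and GI50 was taken from curve fits as the concentration giving 50% growth inhibition relative to T0 and Ymax.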

BeWo = experiment: Anticancer activity against human BeWo cells assessed as cell growth inhibition measured after 72 hrs by DAPI staining based analysis; format: functional; outline: as §1
SNB-75 = experiment: Anticancer activity against human SNB-75 cells assessed as cell growth inhibition measured after 72 hrs by DAPI staining based analysis; format: functional
SK-MEL3 = experiment: Anticancer activity against human SK-MEL3 cells assessed as cell growth inhibition measured after 72 hrs by DAPI staining based analysis; format: functional
[4] = molecular target: Centromere-associated protein E (Homo sapiens, UniProt Q02224); experiment: Uncompetitive binding affinity to microtubule-stimulated ATPase activity of C-terminal 6-his-tagged CENP-E (2 to 340 residues)(unknown origin) expressed in Escherichia coli BL21(DE3) assessed as apparent inhibition constant; settings: read-out: Ki(app)
Outline: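 CENP-E motor domain (residues 2–340, C-terminal 6-his, from E. coli BL21(DE3)) run in MT-stimulated ATPase with 500 μM ATP, 5 μM paclitaxel-stabilized MT, 1 nM enzyme in PEM25 buffer, pH 6.8. Apparent Ki taken from the concentration-response curves with explicit correction for enzyme concentration.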

Capan-2 = experiment: Anticancer activity against human Capan-2 cells assessed as cell growth inhibition measured after 72 hrs by DAPI staining based analysis; format: functional
Outline: (§2)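 Cells seeded, DAPI-stained DNA content of fixed cells read by imaging 24 h after seeding (T0), and again after a further 72 h exposure to a range of drug concentrations (T72). T72 values were normalized to T0. Curve fits gave the concentration producing 50% growth inhibition relative to T0 and Ymax (GI50).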

MDA-MB-231 = experiment: Anticancer activity against human MDA-MB-231 cells assessed as cell growth inhibition measured after 72 hrs by DAPI staining based analysis; format: functional
HCT-8 = experiment: Anticancer activity against human HCT-8 cells assessed as cell growth inhibition measured after 72 hrs by DAPI staining based analysis; format: functional
LOX IMVI = experiment: Anticancer activity against human LOX IMVI cells assessed as cell doubling measured for 72 hrs by DAPI staining based analysis; format: functional
K562 = experiment: Anticancer activity against human K562 cells assessed as cell growth inhibition measured after 72 hrs by DAPI staining based analysis; format: functional
MCF7 = experiment: Antitumor activity against human MCF7 cells in xenograft model assessed as difference between median time to endpoint time of treated versus control group at 62.5 mg/kg; format: functional
SNU-449 = experiment: Anticancer activity against human SNU-449 cells assessed as cell growth inhibition measured after 72 hrs by DAPI staining based analysis; format: functional
CCF-STTG1 = experiment: Anticancer activity against human CCF-STTG1 cells assessed as cell growth inhibition measured after 72 hrs by DAPI staining based analysis; format: functional; outline: as §1
A498 = experiment: Anticancer activity against human A498 cells assessed as cell growth inhibition measured after 72 hrs by DAPI staining based analysis; format: functional
Outline: (§3)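 Cells were seeded and, after 24 h, DNA content was read as T0. Cells were then exposed to varying drug concentrations for a further 72 h (T72). Fixed cells were DAPI-stained and DNA content measured by automated imaging. T72 values were normalized to T0. GI50 is the concentration giving 50% growth inhibition between T0 and Ymax, obtained by curve fitting.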

U-251 [5] = experiment: Anticancer activity against human U-251 cells assessed as cell growth inhibition measured after 72 hrs by DAPI staining based analysis; format: functional
NCI-H716 = experiment: Anticancer activity against human NCI-H716 cells assessed as cell growth inhibition measured after 72 hrs by DAPI staining based analysis; format: functional
H4 = experiment: Anticancer activity against human H4 cells assessed as cell growth inhibition measured after 72 hrs by DAPI staining based analysis; format: functional; outline: as §2
639-V = experiment: Anticancer activity against human 639-V cells assessed as cell growth inhibition measured after 72 hrs by DAPI staining based analysis; format: functional; outline: as §3
U-251 [6] = experiment: Anticancer activity against human U-251 cells assessed as cell doubling measured for 72 hrs by DAPI staining based analysis; format: functional
SW480 = experiment: Anticancer activity against human SW480 cells assessed as cell growth inhibition measured after 72 hrs by DAPI staining based analysis; format: functional
SK-MEL-28 = experiment: Anticancer activity against human SK-MEL-28 cells assessed as cell doubling measured for 72 hrs by DAPI staining based analysis; format: functional
SHP77 = experiment: Anticancer activity against human SHP77 cells assessed as cell doubling measured for 72 hrs by DAPI staining based analysis; format: functional
RL = experiment: Anticancer activity against human RL cells assessed as cell growth inhibition measured after 72 hrs by DAPI staining based analysis; format: functional
Malme-3M [7] = experiment: Anticancer activity against human Malme-3M cells assessed as cell doubling measured for 72 hrs by DAPI staining based analysis; format: functional
647-V = experiment: Anticancer activity against human 647-V cells assessed as cell growth inhibition measured after 72 hrs by DAPI staining based analysis; format: functional; outline: as §3
RPMI-8226 = experiment: Anticancer activity against human RPMI-8226 cells assessed as cell growth inhibition measured after 72 hrs by DAPI staining based analysis; format: functional
TK-10 = experiment: Anticancer activity against human TK-10 cells assessed as cell growth inhibition measured after 72 hrs by DAPI staining based analysis; format: functional
SK-UT-1 = experiment: Anticancer activity against human SK-UT-1 cells assessed as cell growth inhibition measured after 72 hrs by DAPI staining based analysis; format: functional
CAL-54 = experiment: Anticancer activity against human CAL-54 cells assessed as cell doubling measured for 72 hrs by DAPI staining based analysis; format: functional
DLD-1 = experiment: Anticancer activity against human DLD-1 cells assessed as cell growth inhibition measured after 72 hrs by DAPI staining based analysis; format: functional; outline: as §2
[8] = Anticancer activity against human MT-3 cells assessed as cell doubling measured for 72 hrs by DAPI staining based analysis; format: functional

Sequence of Centromere-associated protein E (Q02224 whole entry, the tested form may be a part): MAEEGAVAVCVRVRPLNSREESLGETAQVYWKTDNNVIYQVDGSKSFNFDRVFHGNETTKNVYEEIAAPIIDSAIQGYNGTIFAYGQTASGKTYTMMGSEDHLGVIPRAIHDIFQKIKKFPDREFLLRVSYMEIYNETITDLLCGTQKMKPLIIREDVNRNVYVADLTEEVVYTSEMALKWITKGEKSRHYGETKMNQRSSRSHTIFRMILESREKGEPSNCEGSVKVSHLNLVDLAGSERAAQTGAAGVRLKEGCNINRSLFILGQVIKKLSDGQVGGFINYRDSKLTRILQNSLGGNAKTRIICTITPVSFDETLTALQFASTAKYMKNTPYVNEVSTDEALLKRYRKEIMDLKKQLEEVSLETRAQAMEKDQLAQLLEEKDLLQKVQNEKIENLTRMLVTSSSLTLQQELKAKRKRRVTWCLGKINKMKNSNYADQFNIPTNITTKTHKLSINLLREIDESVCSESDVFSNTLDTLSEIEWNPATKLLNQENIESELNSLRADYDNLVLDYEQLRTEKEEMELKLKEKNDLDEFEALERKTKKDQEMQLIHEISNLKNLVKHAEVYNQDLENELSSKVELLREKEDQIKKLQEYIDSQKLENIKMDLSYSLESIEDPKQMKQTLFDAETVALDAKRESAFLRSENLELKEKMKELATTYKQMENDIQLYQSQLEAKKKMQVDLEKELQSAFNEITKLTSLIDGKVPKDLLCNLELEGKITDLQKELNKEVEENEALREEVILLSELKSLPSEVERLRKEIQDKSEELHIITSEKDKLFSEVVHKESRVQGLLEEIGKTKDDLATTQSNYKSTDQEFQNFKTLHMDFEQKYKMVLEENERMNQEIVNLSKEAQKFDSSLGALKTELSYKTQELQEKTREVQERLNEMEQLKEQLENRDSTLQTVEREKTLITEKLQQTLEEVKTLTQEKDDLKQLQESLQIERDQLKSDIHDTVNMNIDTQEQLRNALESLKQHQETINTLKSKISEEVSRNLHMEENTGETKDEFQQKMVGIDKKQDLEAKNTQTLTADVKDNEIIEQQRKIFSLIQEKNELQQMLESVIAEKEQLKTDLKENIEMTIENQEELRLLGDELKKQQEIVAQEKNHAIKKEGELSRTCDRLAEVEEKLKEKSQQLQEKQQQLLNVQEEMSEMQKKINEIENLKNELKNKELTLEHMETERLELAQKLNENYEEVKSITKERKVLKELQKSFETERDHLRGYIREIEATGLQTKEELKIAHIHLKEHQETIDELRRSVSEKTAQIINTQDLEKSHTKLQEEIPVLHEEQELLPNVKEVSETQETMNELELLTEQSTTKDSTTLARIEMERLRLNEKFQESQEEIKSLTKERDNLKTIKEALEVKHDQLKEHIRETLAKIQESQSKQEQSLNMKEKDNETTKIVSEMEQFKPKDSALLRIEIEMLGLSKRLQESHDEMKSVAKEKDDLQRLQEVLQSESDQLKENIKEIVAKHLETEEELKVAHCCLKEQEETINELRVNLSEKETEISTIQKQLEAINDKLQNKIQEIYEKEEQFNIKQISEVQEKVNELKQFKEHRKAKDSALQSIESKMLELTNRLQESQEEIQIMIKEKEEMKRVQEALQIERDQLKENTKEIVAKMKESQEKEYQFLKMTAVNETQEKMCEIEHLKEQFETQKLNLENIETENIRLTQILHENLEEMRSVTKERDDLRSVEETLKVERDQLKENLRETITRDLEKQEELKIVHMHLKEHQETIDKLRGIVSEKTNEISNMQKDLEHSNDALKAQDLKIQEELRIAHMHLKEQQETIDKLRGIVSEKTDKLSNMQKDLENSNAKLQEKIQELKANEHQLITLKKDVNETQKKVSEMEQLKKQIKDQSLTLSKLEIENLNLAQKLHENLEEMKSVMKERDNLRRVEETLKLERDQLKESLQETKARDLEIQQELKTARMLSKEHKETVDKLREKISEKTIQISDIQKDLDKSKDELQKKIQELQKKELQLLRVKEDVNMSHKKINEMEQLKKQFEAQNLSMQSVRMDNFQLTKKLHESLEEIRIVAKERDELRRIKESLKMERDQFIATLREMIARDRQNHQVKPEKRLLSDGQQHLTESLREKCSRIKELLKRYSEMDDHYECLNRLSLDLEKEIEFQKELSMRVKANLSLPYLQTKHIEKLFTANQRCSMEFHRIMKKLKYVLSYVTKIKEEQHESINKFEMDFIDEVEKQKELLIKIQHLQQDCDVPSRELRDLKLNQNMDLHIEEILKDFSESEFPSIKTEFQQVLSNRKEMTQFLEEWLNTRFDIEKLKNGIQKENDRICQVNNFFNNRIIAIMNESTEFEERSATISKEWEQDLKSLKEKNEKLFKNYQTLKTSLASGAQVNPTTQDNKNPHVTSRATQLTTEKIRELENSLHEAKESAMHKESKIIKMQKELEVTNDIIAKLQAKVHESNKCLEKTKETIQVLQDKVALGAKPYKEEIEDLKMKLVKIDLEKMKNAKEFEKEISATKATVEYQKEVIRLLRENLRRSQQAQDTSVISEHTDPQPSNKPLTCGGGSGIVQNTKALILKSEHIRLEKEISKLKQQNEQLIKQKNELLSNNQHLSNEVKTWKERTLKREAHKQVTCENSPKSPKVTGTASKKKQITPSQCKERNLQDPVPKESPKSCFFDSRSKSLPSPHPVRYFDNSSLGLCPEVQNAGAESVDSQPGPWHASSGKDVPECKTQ

`CC(C)Oc1ccc(C(=O)N[C@H](CNC(=O)CN(C)C)Cc2ccc(-c3cn4cccc([C@H](C)O)c4n3)cc2)cc1Cl` [GSK-923295A] gave an Activity (OVCAR-8) of 3.26, an Activity (SNU-475) of 1.8 and an Activity (HMCB cell line) of 2.92. The Activity [1] was 1.78, the GI50 (OV-90) was 0.061 µM and the GI50 (Malme-3M [2]) was 0.051 µM. For the same molecule, the Activity (NCI-H358) was 2.07, the GI50 [3] was 0.028 µM and the GI50 (BeWo) was 0.026 µM. For the same molecule, the GI50 (SNB-75) was 0.026 µM, the GI50 (SK-MEL3) was 0.03 µM and the Ki [4] was 0.0032 µM. For the same molecule, the GI50 (Capan-2) was 0.119 µM, the GI50 (MDA-MB-231) was 5.01 µM and the GI50 (HCT-8) was 0.035 µM. The Activity (LOX IMVI) was 2.32, the GI50 (K562) was 0.025 µM and the Time (MCF7) was 5.4 days. For the same molecule, the GI50 (SNU-449) was 0.236 µM, the GI50 (CCF-STTG1) was 0.024 µM and the GI50 (A498) was 0.081 µM. It also gave a GI50 (U-251 [5]) of 0.026 µM, a GI50 (NCI-H716) of 0.174 µM and a GI50 (H4) of 0.031 µM. It also gave a GI50 (639-V) of 0.027 µM, an Activity (U-251 [6]) of 3.04 and a GI50 (SW480) of 0.033 µM. It also gave an Activity (SK-MEL-28) of 2.43, an Activity (SHP77) of 2.04 and a GI50 (RL) of 0.037 µM. It also gave an Activity (Malme-3M [7]) of 1.18, a GI50 (647-V) of 0.072 µM and a GI50 (RPMI-8226) of 0.027 µM. It also gave a GI50 (TK-10) of 0.049 µM, a GI50 (SK-UT-1) of 0.023 µM and an Activity (CAL-54) of 1.05. For the same molecule, the GI50 (DLD-1) was 0.06 µM and the Activity [8] was 2.93.

From ChEMBL document CHEMBL5705890, “Antitumor activity of an allosteric inhibitor of centromere-associated protein-E” (Proc Natl Acad Sci U S A, 2010)
